{
  "source": "ChEMBL document CHEMBL1800057",
  "about": "“Discovery of dual inducible/neuronal nitric oxide synthase (iNOS/nNOS) inhibitor development candidate 4-((2-cyclobutyl-1H-imidazo[4,5-b]pyrazin-1-yl)methyl)-7,8-difluoroquinolin-2(1H)-one (KD7332) part 2: identification of a novel, potent, and selective series of benzimidazole-quinolinone …” (J Med Chem, 2010)",
  "key": {"Cytochrome P450 1A2": {"target": "T1, Cytochrome P450 1A2 (Homo sapiens, UniProt P05177)", "T1 sequence (P05177 whole entry)": "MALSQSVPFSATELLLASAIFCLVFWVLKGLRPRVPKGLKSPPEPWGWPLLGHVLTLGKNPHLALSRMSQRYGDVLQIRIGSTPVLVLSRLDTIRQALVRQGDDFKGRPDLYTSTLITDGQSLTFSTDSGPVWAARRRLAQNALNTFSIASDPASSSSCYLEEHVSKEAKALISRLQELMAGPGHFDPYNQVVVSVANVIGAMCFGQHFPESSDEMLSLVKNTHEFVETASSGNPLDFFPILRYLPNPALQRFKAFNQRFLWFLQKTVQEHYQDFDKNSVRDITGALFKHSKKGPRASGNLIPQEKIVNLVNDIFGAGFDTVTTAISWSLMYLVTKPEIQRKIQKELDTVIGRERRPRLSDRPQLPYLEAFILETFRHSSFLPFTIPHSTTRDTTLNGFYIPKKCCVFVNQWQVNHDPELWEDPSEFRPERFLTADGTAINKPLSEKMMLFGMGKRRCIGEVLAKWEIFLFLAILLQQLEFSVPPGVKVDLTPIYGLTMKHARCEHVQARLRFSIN", "experiment": "Inhibition of human CYP1A2 at >100uM", "type": "ADME"}, "Cytochrome P450 3A4": {"target": "Cytochrome P450 3A4 (Homo sapiens, UniProt P08684)", "sequence (P08684 whole entry)": "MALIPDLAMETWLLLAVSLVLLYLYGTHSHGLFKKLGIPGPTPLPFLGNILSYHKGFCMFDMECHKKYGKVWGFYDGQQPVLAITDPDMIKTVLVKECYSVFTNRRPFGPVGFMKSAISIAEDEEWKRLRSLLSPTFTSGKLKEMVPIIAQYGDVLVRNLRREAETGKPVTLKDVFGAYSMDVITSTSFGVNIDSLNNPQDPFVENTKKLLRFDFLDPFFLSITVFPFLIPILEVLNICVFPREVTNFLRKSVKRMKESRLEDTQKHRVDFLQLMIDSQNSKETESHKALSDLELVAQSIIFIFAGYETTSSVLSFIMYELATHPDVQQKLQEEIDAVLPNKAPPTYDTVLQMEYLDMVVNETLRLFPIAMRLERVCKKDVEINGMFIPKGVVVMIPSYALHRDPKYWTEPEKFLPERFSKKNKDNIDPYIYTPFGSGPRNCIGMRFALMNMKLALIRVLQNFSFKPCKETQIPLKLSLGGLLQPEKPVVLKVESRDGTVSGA", "experiment": "Inhibition of human CYP3A4", "type": "ADME"}, "Cytochrome P450 2D6": {"target": "Cytochrome P450 2D6 (Homo sapiens, UniProt P10635)", "sequence (P10635 whole entry)": "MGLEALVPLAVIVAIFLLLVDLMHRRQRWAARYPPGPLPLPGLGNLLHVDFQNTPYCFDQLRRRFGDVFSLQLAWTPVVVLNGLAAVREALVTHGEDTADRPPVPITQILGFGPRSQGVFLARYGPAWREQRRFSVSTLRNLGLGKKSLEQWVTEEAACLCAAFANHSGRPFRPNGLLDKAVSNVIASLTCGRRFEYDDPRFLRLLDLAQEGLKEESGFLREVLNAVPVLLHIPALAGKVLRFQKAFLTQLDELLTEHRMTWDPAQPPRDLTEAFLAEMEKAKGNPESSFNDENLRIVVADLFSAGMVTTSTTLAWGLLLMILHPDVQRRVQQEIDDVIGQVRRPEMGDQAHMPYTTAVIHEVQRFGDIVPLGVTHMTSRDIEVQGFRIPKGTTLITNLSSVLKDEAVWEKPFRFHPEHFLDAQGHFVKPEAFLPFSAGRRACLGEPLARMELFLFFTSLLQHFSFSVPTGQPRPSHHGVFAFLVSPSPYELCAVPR", "experiment": "Inhibition of human CYP2D6", "type": "ADME"}, "Cytochrome P450 2C9": {"target": "Cytochrome P450 2C9 (Homo sapiens, UniProt P11712)", "sequence (P11712 whole entry)": "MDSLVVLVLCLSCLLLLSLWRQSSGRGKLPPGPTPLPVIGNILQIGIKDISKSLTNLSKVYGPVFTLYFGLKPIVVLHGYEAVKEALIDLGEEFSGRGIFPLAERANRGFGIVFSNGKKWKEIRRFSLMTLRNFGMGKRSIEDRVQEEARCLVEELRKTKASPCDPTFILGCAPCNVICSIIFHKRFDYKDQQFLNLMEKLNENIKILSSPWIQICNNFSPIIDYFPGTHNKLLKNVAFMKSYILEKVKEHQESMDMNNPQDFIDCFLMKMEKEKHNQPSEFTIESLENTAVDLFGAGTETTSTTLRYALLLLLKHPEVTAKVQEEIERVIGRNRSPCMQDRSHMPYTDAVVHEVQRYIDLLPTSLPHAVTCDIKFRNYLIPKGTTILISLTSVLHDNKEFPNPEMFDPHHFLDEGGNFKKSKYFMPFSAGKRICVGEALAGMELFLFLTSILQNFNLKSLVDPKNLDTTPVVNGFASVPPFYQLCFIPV", "experiment": "Inhibition of human CYP2C9", "type": "ADME"}, "Nitric oxide synthase 1": {"target": "Nitric oxide synthase 1 (Homo sapiens, UniProt P29475)", "sequence (P29475 whole entry)": "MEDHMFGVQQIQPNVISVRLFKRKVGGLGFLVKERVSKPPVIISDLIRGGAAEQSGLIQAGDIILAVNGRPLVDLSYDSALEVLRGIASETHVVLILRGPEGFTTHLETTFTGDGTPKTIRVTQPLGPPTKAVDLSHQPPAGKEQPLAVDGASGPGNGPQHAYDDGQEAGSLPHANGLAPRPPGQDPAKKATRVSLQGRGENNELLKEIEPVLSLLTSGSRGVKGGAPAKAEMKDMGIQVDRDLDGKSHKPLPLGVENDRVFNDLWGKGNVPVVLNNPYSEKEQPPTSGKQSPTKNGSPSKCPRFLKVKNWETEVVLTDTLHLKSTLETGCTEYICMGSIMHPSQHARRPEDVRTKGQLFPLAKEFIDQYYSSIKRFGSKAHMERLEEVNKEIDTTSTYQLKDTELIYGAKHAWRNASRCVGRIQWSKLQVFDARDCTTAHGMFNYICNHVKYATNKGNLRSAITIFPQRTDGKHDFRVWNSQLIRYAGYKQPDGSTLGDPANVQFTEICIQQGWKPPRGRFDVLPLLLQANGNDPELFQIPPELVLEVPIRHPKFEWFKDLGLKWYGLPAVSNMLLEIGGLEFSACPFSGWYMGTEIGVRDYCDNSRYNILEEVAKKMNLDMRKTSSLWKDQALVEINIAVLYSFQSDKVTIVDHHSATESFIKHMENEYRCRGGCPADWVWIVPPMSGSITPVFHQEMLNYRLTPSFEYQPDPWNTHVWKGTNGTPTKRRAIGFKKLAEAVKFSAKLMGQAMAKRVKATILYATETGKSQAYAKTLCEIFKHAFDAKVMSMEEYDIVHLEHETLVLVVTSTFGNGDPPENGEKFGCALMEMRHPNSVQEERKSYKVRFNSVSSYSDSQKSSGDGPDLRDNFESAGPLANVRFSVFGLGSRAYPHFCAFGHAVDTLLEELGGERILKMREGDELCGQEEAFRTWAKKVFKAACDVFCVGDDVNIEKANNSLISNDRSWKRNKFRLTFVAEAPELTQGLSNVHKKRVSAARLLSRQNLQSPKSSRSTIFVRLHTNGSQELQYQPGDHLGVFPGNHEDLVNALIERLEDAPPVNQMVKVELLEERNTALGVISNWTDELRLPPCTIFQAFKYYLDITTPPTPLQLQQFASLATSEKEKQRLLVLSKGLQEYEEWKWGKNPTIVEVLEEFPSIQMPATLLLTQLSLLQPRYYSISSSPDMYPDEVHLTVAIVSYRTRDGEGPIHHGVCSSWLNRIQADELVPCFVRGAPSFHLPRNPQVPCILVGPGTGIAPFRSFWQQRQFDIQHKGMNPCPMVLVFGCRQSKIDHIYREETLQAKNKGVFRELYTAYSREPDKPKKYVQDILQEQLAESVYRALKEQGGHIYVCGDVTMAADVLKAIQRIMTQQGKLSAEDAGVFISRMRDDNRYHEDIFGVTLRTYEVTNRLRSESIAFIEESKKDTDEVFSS", "experiment": "Inhibition of human nNOS expressed in HEK293 cells assessed as inhibition ionomycin induced nitric oxide production incubated for 24 hrs measured after 18 hrs of ionomycin challenge using 2,3-diaminonaphthalene by fluorescence assay", "type": "cell-based", "summary_of_the_method": "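HEK293 cells transfected for 4 h at 37 °C with human nNOS (10 μg) or human eNOS (15 μg) plasmid (Fugene 6, 3:1). Cells replated at 5e5 cells/mL and dosed with compound at once; SEITU (100 μM final) as positive control. After 24 h, cells activated with A23187 (83 nM final) for eNOS or ionomycin (30 μM final) for nNOS. NO read 18 h later as nitrite-DAN fluorescence.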"}, "[1]": {"target": "T2, Nitric oxide synthase, inducible (Mus musculus, UniProt P29477)", "T2 sequence (P29477 whole entry)": "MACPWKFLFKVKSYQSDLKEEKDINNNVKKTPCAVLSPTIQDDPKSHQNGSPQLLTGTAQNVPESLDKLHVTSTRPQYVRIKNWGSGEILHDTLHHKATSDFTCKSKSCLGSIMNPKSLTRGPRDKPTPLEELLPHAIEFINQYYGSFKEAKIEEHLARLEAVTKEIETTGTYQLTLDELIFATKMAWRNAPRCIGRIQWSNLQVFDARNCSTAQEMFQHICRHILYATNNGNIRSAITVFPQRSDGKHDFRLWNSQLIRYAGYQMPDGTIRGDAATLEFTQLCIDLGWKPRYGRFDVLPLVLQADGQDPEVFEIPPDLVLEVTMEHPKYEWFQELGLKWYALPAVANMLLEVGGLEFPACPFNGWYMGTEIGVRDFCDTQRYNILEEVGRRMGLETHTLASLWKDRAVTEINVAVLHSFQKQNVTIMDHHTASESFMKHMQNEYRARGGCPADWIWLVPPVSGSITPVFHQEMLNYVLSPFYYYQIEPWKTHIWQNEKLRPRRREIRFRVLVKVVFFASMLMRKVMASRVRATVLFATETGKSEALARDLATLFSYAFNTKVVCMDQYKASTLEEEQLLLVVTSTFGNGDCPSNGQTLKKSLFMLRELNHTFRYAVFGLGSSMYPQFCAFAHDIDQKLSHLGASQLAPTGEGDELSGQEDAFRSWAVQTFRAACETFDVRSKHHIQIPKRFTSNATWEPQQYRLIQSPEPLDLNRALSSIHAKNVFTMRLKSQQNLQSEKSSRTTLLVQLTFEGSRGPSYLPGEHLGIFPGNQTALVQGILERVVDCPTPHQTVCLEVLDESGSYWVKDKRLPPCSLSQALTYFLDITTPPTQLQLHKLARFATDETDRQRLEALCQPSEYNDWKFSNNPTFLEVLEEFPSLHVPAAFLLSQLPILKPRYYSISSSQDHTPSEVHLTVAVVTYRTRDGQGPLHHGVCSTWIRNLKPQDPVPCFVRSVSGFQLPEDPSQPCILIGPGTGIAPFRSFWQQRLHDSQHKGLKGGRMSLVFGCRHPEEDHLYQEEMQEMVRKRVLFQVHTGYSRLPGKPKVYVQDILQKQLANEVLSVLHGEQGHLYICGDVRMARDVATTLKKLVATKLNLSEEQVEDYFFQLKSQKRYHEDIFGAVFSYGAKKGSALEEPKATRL", "experiment": "Inhibition of mouse iNOS expressed in HEK293 cells assessed as inhibition of nitric oxide production after 18 hrs using 2,3-diaminonaphthalene by fluorescence assay", "type": "cell-based", "summary_of_the_method": "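HEK293 cells grown to ~70% confluence in DMEM/10% FBS with pen/strep, transiently transfected with 10 μg human or murine iNOS plasmid plus Fugene 6 for 4 h at 37 °C, 10% CO2. Cells replated at 5e5 cells/mL and dosed with compound at once; 1400W (100 μM final) as positive control. After 18 h, DAN (10 μg/mL final) in HCl (0.1 N final) added for 20 min at room temperature. Fluorescence read after NaOH (0.12 N final).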"}, "[2]": {"experiment": "Half life in mouse at 3 mg/kg, iv and 10 mg/kg, po", "conditions": "in vivo"}},
  "data": [
    {"smiles": "O=c1cc(Cn2c(C3CCC3)nc3nccnc32)c2ccc(F)c(F)c2[nH]1", "values": [
      {"measurement": "inhibition (INH)", "setting": "Cytochrome P450 1A2", "value": "< 50", "unit": "%"},
      {"measurement": "EC50", "setting": "Cytochrome P450 3A4", "value": "> 100", "unit": "µM"},
      {"measurement": "EC50", "setting": "Cytochrome P450 2D6", "value": "> 100", "unit": "µM"},
      {"measurement": "EC50", "setting": "Cytochrome P450 2C9", "value": "> 60", "unit": "µM"},
      {"measurement": "EC50", "setting": "Nitric oxide synthase 1", "value": 0.3, "unit": "µM"},
      {"measurement": "EC50", "setting": "[1]", "value": 0.43, "unit": "µM"},
      {"measurement": "half-life", "setting": "[2]", "value": 2.1, "unit": "h"}
    ]},
    {"smiles": "O=c1cc(Cn2c(C3CC(F)(F)C3)nc3nccnc32)c2cccc(F)c2[nH]1", "values": [
      {"measurement": "EC50", "setting": "Cytochrome P450 3A4", "value": 23, "unit": "µM"},
      {"measurement": "EC50", "setting": "Cytochrome P450 2D6", "value": "> 100", "unit": "µM"},
      {"measurement": "EC50", "setting": "Cytochrome P450 2C9", "value": 22, "unit": "µM"},
      {"measurement": "EC50", "setting": "Nitric oxide synthase 1", "value": 3, "unit": "µM"},
      {"measurement": "EC50", "setting": "[1]", "value": 3.3, "unit": "µM"},
      {"measurement": "half-life", "setting": "[2]", "value": 4, "unit": "h"}
    ]},
    {"smiles": "CC(C)Cc1nc2ccccc2n1Cc1cc(=O)[nH]c2c(F)c(F)ccc12", "values": [
      {"measurement": "EC50", "setting": "Nitric oxide synthase 1", "value": 0.69, "unit": "µM"},
      {"measurement": "EC50", "setting": "[1]", "value": 3.1, "unit": "µM"},
      {"measurement": "half-life", "setting": "[2]", "value": 1.7, "unit": "h"}
    ]},
    {"smiles": "CC(C)Cc1nc2nccnc2n1Cc1cc(=O)[nH]c2c(F)c(F)ccc12", "values": [
      {"measurement": "inhibition (INH)", "setting": "Cytochrome P450 1A2", "value": "< 50", "unit": "%"},
      {"measurement": "EC50", "setting": "Cytochrome P450 3A4", "value": "> 60", "unit": "µM"},
      {"measurement": "EC50", "setting": "Cytochrome P450 2D6", "value": "> 100", "unit": "µM"},
      {"measurement": "EC50", "setting": "Cytochrome P450 2C9", "value": 29, "unit": "µM"},
      {"measurement": "EC50", "setting": "Nitric oxide synthase 1", "value": 0.3, "unit": "µM"},
      {"measurement": "EC50", "setting": "[1]", "value": 0.44, "unit": "µM"},
      {"measurement": "half-life", "setting": "[2]", "value": 6, "unit": "h"}
    ]},
    {"smiles": "O=c1cc(Cn2c(C3CCC3)nc3nccnc32)c2cccc(F)c2[nH]1", "values": [
      {"measurement": "inhibition (INH)", "setting": "Cytochrome P450 1A2", "value": "< 50", "unit": "%"},
      {"measurement": "EC50", "setting": "Cytochrome P450 3A4", "value": "> 60", "unit": "µM"},
      {"measurement": "EC50", "setting": "Cytochrome P450 2D6", "value": "> 100", "unit": "µM"},
      {"measurement": "EC50", "setting": "Cytochrome P450 2C9", "value": "> 60", "unit": "µM"},
      {"measurement": "EC50", "setting": "Nitric oxide synthase 1", "value": 4.6, "unit": "µM"},
      {"measurement": "EC50", "setting": "[1]", "value": 1.3, "unit": "µM"},
      {"measurement": "half-life", "setting": "[2]", "value": 1.3, "unit": "h"}
    ]}
  ]
}
